Results as given in ChEMBL document CHEMBL4665652, “Discovery of novel quinoline sulphonamide derivatives as potent, selective and orally active RORγ inverse agonists” (Bioorg Med Chem Lett, 2019).

Experiments:
[1] = AUClast in mouse at 100 mg/kg, po; type: ADME, organism-based; design: time 0 - last, route oral, dose 100 mg/kg; conditions: in vivo
Procedure, shortened: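 Oral ascending-dose PK in mice at 100 mg/kg (ratios against 10 mg/kg), given as a suspension in 1% methylcellulose 400cp + 0.1% Poloxamer. Cmax, AUClast and t1/2 come from plasma profiles.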

[2] = Ratio of AUClast in mouse at 100 mg/kg, po to AUClast in mouse at 10 mg/kg, po; type: ADME, organism-based; conditions: in vivo
Procedure, shortened: (§1)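 Mice dosed orally at 10, 30 or 100 mg/kg as a suspension in 1% methylcellulose 400cp + 0.1% Poloxamer (188). Tmax, Cmax, AUClast and oral t1/2 were taken from plasma concentration–time profiles. Ratios are the value at each dose over the value at 10 mg/kg.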

[3] = Tmax in mouse at 30 mg/kg, po; type: ADME, organism-based; conditions: in vivo
Procedure, shortened: (§2)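 Mice dosed orally with an ascending-dose series at 10, 30 and 100 mg/kg. Compound given as a suspension in 1% methylcellulose 400cp + 0.1% poloxamer. Plasma Tmax taken from the concentration profiles. The Cmax ratio is expressed relative to the 10 mg/kg dose.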

Mus musculus [4] = assay: (§3) In vivo inverse agonist activity at RORgamma in po dosed MOG(35-55) peptide/PTX-induced mechanistic C57BL/6 mouse model assessed as anti-CD3 induced IL-22 level in serum dosed for 5 days during MOG/PTX priming and followed by 45 mins prior to anti-CD3 challenge and measured after 2 hrs relative to control; type: functional, organism-based; conditions: dose mg/kg 10-100, time 5.0 day
Procedure, shortened: (§4)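 Mice immunized with mouse MOG35-55 peptide plus pertussis toxin. After 5 days, compound given orally as a suspension in methylcellulose 400cp + 1% poloxamer, 45 min before an anti-CD3 challenge. Circulating cytokines measured 2 h later. Comparison vs vehicle by Dunnett post test.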

[5] = as §3, with “in” for “in po dosed”, “serum at 10 mg/kg, po” for “serum”; type: functional; conditions: time 5 day; procedure, shortened: as §4
Mus musculus [6] = assay: as §3, with “IL-17A” for “IL-22”; type: functional, organism-based; conditions: dose mg/kg 10-100, time 5.0 day; procedure, shortened: as §4
[7] = as §3, with “in” for “in po dosed”, “IFNgamma” for “IL-22”, “serum at 10 mg/kg, po” for “serum”; type: functional; conditions: time 5 day; procedure, shortened: as §4
[8] = as §3, with “in” for “in po dosed”, “IL-17F” for “IL-22”, “serum at 30 mg/kg, po” for “serum”; type: functional; conditions: time 5 day; procedure, shortened: as §4
[9] = as §3, with “in” for “in po dosed”, “IFNgamma” for “IL-22”, “serum at 30 mg/kg, po” for “serum”; type: functional; conditions: time 5 day; procedure, shortened: as §4
Cytochrome P450 2C9 = Cytochrome P450 2C9 (Homo sapiens, UniProt P11712); assay: Drug metabolism assessed as CYP2C9 (unknown origin) mediated metabolite formation; type: ADME
Cytochrome P450 2C9, sequence (P11712 whole entry): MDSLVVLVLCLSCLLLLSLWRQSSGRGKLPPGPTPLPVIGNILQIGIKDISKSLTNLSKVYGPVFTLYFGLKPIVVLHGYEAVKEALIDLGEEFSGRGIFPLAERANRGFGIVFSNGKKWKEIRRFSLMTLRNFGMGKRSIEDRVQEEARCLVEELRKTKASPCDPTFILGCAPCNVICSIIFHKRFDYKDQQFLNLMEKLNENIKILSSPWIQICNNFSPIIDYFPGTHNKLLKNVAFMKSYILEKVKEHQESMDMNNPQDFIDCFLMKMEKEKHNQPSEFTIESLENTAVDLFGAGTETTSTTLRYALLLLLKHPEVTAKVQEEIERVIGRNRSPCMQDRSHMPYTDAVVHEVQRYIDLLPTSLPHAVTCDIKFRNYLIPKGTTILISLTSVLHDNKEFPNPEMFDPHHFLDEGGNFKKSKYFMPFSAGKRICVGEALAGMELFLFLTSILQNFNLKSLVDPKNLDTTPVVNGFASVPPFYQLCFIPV

[10] = as §3, with “in” for “in po dosed”, “IL-17F” for “IL-22”, “serum at 10 mg/kg, po” for “serum”; type: functional; conditions: time 5 day; procedure, shortened: as §4
[11] = Half life in mouse at 1 mg/kg, iv; type: ADME, organism-based; conditions: in vivo
Procedure, shortened: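 Mouse PK with iv 1 mg/kg and po 10 mg/kg, oral dose as a suspension in 1% methylcellulose 400cp + 0.1% Poloxamer 188. Plasma clearance (total and unbound), iv t1/2 and oral bioavailability F were derived from the iv and po profiles.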

[12] = as §3, with “in” for “in po dosed”, “IL-17A” for “IL-22”, “serum at 100 mg/kg, po” for “serum”; type: functional; conditions: time 5 day; procedure, shortened: as §4
[13] = Tmax in mouse at 10 mg/kg, po; type: ADME, organism-based; conditions: in vivo; procedure, shortened: as §2
Mus musculus [14] = assay: as §3, with “IL-17F” for “IL-22”; type: functional, organism-based; conditions: dose mg/kg 10-100, time 5.0 day; procedure, shortened: as §4
[15] = Stability in human microsomes assessed as unbound intrinsic clearance; type: ADME, Microsome
Procedure, shortened: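 Unbound intrinsic clearance measured in human and mouse liver microsomes, expressed in L/h/kg. Values are geometric means of at least two separate runs.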

[16] = as §3, with “in” for “in po dosed”, “TNFalpha” for “IL-22”, “serum at 30 mg/kg, po” for “serum”; type: functional; conditions: time 5 day; procedure, shortened: as §4
[17] = as §3, with “in” for “in po dosed”, “serum at 30 mg/kg, po” for “serum”; type: functional; conditions: time 5 day; procedure, shortened: as §4
Mus musculus [18] = assay: Immunosuppressive activity in PLP (139 to 151 residues)-induced experimental autoimmune encephalomyelitis mouse model assessed as reduction in disease onset at 100 mg/kg, po administered bid starting from immunization relative to control; type: functional
Procedure, shortened: (§5)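 EAE induced in mice by immunization with proteolipid protein peptide PLP139-151; ascending paralysis develops 10–12 days post-immunization. Compound dosed orally b.i.d. starting from immunization. Disease onset/incidence scored relative to control.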

[19] = as §3, with “in” for “in po dosed”, “IL-2” for “IL-22”, “serum at 10 mg/kg, po” for “serum”; type: functional; conditions: time 5 day; procedure, shortened: as §4
[20] = as §3, with “in” for “in po dosed”, “IL-17A” for “IL-22”, “serum at 30 mg/kg, po” for “serum”; type: functional; conditions: time 5 day; procedure, shortened: as §4
[21] = as §3, with “in” for “in po dosed”, “serum at 100 mg/kg, po” for “serum”; type: functional; conditions: time 5 day; procedure, shortened: as §4
[22] = AUClast in mouse at 10 mg/kg, po; type: ADME, organism-based; design: route oral, time 0 - last, dose 10 mg/kg; conditions: in vivo; procedure, shortened: as §1
[23] = as §3, with “in” for “in po dosed”, “TNFalpha” for “IL-22”, “serum at 100 mg/kg, po” for “serum”; type: functional; conditions: time 5 day; procedure, shortened: as §4
[24] = as §3, with “in” for “in po dosed”, “IL-10” for “IL-22”, “serum at 100 mg/kg, po” for “serum”, “(reference value: -11%)” for “relative to control”; type: functional; conditions: time 5 day; procedure, shortened: as §4
CYP3A4 = CYP3A4 (Homo sapiens, UniProt P08684); assay: Inhibition of CYP3A4 (unknown origin) at 1 uM relative to control; type: ADME
CYP3A4, sequence (P08684 whole entry, the tested form may be a part): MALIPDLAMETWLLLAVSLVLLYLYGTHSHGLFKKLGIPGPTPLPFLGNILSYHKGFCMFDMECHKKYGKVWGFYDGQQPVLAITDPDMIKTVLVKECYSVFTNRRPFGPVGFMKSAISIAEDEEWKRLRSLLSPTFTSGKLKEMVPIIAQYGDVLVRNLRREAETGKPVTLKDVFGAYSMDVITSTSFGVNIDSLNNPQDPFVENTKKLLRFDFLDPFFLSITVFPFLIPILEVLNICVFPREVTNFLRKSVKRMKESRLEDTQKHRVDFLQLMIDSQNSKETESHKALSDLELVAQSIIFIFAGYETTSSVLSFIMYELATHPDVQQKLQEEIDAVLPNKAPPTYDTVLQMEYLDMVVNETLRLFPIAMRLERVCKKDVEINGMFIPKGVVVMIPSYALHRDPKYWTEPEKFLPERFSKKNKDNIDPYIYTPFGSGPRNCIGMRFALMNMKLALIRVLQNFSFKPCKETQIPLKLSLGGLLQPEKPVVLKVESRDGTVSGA

Mus musculus [25] = assay: Immunosuppressive activity in PLP (139 to 151 residues)-induced experimental autoimmune encephalomyelitis mouse model assessed as incidence of disease at 30 mg/kg, po administered bid starting from immunization relative to control; type: functional; procedure, shortened: as §5
[26] = Cmax in mouse at 30 mg/kg, po; type: ADME, organism-based; design: route oral, dose 30 mg/kg; conditions: in vivo; procedure, shortened: as §1
Mus musculus [27] = assay: Immunosuppressive activity in PLP (139 to 151 residues)-induced experimental autoimmune encephalomyelitis mouse model assessed as reduction in disease onset at 60 mg/kg, po administered bid starting from immunization relative to control; type: functional; procedure, shortened: as §5

- AUC(0-t) [1]: 270 µg·h/mL
- Ratio [2]: 58
- Tmax [3]: 15 min
- Fm (Cytochrome P450 2C9): 6%
- half-life [11]: 9.6 min
- Tmax [13]: 15 min
- CL free [15]: 33 mL/min/kg
- AUC(0-t) [22]: 3.9 µg·h/mL
- inhibition at 1 µM (CYP3A4): 99%
- Cmax [26]: 11800 ng/mL
Structure (SMILES): CNC(=O)[C@@H]1CCCN1S(=O)(=O)c1ccc(Cl)c(COc2cccc3c(-c4cncn4C)cc(C(C)C)nc23)c1Cl
- Activity (Mus musculus [4]): Dose-dependent effect
- Activity [5]: -16%
- Activity (Mus musculus [6]): Dose-dependent effect
- Activity [7]: -39%
- Activity [8]: -49%
- Activity [9]: -45%
- Activity [10]: -20%
- Activity [12]: -62%
- Activity (Mus musculus [14]): Dose-dependent effect
- Activity [16]: -27%
- Activity [17]: -46%
- inhibition in vivo at 100 mg/kg (Mus musculus [18]): 76%
- Activity [19]: -39%
- Activity [20]: -52%
- Activity [21]: -45%
- Activity [23]: -32%
- Activity [24]: 807%
- Activity (Mus musculus [25]): 100%
- inhibition in vivo at 60 mg/kg (Mus musculus [27]): 81%
